In brackets after ≈: the same amount, converted by molar mass.

For one data set, the system named is Staphylococcus aureus. As to the kind of experiment: Antibacterial activity against Staphylococcus aureus measured after 24 hrs. It is filed as functional. The method, boiled down: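 Broth microdilution in TSB. Overnight 37 °C culture from a single colony, washed twice by centrifugation/resuspension in TSB, set to OD600 0.1 (10⁸ CFU/mL), then diluted to 10⁵ CFU/mL. Bacteria added 3:1 to serially diluted compound (DMSO stock diluted in water). Incubated 37 °C, 24 h; OD600 read. MIC = lowest concentration giving OD like the no-bacteria control. Triplicate, three independent experiments.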

The nature of data set [1]: Stability of the compound in DMSO-d6 measured after 2 months at room temperature by 1H NMR-spectroscopic analysis. It counts as physicochemical. The settings on record: 1461 h.
The nature of data set [2]: Drug metabolism in DMSO-d6 assessed as isorottlerin formation measured after 2 hrs at 100 degC by 1H NMR analysis.
The nature of data set [3]: Stability of the compound in CHCl3 under intense heating condition by 1H NMR-spectroscopic analysis. It counts as physicochemical.
Data set [4] in a line: Stability of the compound in acetone under intense heating condition by 1H NMR-spectroscopic analysis. It counts as physicochemical.
Data set [5] can be described thus: Drug metabolism in DMSO-d6 assessed as 6-(3-Acetyl-2,4,6-trihydroxy-5-methylbenzyl)-5-hydroxy-2,2-dimethyl-8-phenyl-8,9-dihydro-2H,10H-pyrano[2,3-f]-chromen-10-one formation measured after 2 months at room temperature by HSQC analysis.
Data set [6] in a line: Drug metabolism in DMSO-d6 assessed as isorottlerin formation measured after 2 months at room temperature by RP-HPLC analysis.
The nature of data set [7]: Stability of the compound in MeCN under intense heating condition by 1H NMR-spectroscopic analysis. It is filed as physicochemical.
The nature of data set [8]: Drug metabolism in DMSO-d6 assessed as isorottlerin formation measured after 2 months at room temperature by HSQC analysis.
The nature of data set [9]: Stability of the compound in MeCN under room temperature by 1H NMR-spectroscopic analysis. It is filed as physicochemical.
Data set [10] in a line: Drug metabolism in DMSO-d6 assessed as 6-(3-Acetyl-2,4,6-trihydroxy-5-methylbenzyl)-5-hydroxy-2,2-dimethyl-8-phenyl-8,9-dihydro-2H,10H-pyrano[2,3-f]-chromen-10-one formation measured after 2 months at room temperature by RP-HPLC analysis.
Data set [11] can be described thus: Stability of the compound in toluene under room temperature by 1H NMR-spectroscopic analysis. It counts as physicochemical.
Data set [12] in a line: Stability of the compound in acetone under room temperature by 1H NMR-spectroscopic analysis. It counts as physicochemical.
Data set [13] can be described thus: Stability of the compound in CHCl3 under room temperature by 1H NMR-spectroscopic analysis. It counts as physicochemical.
Data set [14] is described as follows: Drug metabolism in DMSO-d6 assessed as 6-(3-Acetyl-2,4,6-trihydroxy-5-methylbenzyl)-5-hydroxy-2,2-dimethyl-8-phenyl-8,9-dihydro-2H,10H-pyrano[2,3-f]-chromen-10-one formation measured after 2 hrs at 100 degC by 1H NMR analysis.
Data set [15] in a line: Stability of the compound in toluene under intense heating condition by 1H NMR-spectroscopic analysis. It counts as physicochemical.

What is called MIC is the lowest concentration found to suppress growth. Low values mean inhibition by little substance, high ones a need for much substance. As to `CC(=O)c1c(O)c(C)c(O)c(Cc2c3c(c(O)c4c2OC(c2ccccc2)CC4=O)C=CC(C)(C)O3)c1O` (stereo unspecified), the MIC against Staphylococcus aureus was above 125 µM.
Still for that read-out and setting: under `CC1(C)C=Cc2c(O)c(Cc3c(O)cc(O)cc3O)c(O)c(C(=O)/C=C/c3ccccc3)c2O1` stands 15.6 µM (≈ 7.18 µg/mL); under `CC(=O)c1c(O)c(C)c(O)c(Cc2c(O)c3c(c4c2OC(c2ccccc2)CC4=O)OC(C)(C)C=C3)c1O` (stereo unspecified), above 125 µM; under `Cc1cc(O)cc(O)c1Cc1c(O)c2c(c(C(=O)/C=C/c3ccccc3)c1O)OC(C)(C)C=C2`, 7.8 µM (≈ 3.58 µg/mL).
The same measure, in the same setting: the figure for `CC(=O)c1c(O)cc(O)c(Cc2c(O)c3c(c(C(=O)/C=C/c4ccccc4)c2O)OC(C)(C)C=C3)c1O` is 7.8 µM (≈ 3.92 µg/mL); for `CCC(=O)C1=C(O)C(C)(C)C(O)=C(Cc2c(O)c3c(c(C(=O)CC)c2O)OC(C)(C)C=C3)C1=O` [DRUMMONDIN A] it is 1.56 µM (≈ 0.734 µg/mL).
In the data set with Staphylococcus aureus, `CCC(=O)C1=C(O)C(C)(C)C(O)=C(Cc2c(O)c3c(c(C(C)=O)c2O)OC(C)(C)C=C3)C1=O` [DRUMMONDIN B] returned an MIC of 3.12 µM (≈ 1.42 µg/mL). This MIC lies about 2-fold higher than the previous one.
Regarding `CC(=O)C1=C(O)C(C)(C)C(O)=C(Cc2c(O)c3c(c(C(C)=O)c2O)OC(C)(C)C=C3)C1=O` [DRUMMONDIN C], inhibition of growth against Staphylococcus aureus (MIC) required 3.12 µM (≈ 1.38 µg/mL).
Same read-out and setting: the figure for `CC(=O)C1=C(O)C(C)(CC=C(C)C)C(O)=C(Cc2c(O)c(CC=C(C)C)c(O)c(C(C)=O)c2O)C1=O` (stereo unspecified) [DRUMMONDIN F] is 0.78 µM (≈ 0.389 µg/mL).
Consider `CC(=O)c1c(O)c(C)c(O)c(Cc2c(O)c3c(c(C(=O)/C=C/c4ccccc4)c2O)OC(C)(C)C=C3)c1O` [ROTTLERIN], for which the Stability result in [1] is “Unstable”; in data set [3], “Stable”; in [4], “Stable”; in [7] it was “Stable”; in [9], “Stable”; in data set [11], “Stable”. For the same compound, the Stability result in [12], in [13] and in data set [15] was “Stable” in each case. Besides, the Drug metabolism entry was “Metabolite detected” in [2]; “Metabolite detected” in [5]; 20% in data set [6]; “Metabolite detected” in [8]; 2% in data set [10]; “Metabolite detected” in data set [14]. Besides, the minimal inhibitory concentration (MIC) with Staphylococcus aureus came out at 2 µM (≈ 1.03 µg/mL).
GENTAMICIN: the lowest concentration to inhibit growth against Staphylococcus aureus (MIC) was 2 µM. That is a single-digit micromolar value.

The values are drawn from ChEMBL document CHEMBL4316649, “The Mosaic of Rottlerin: The Sequel” (J Nat Prod, 2019).
